A selection: hits, their analogues and other compounds. The true share with any hit is near 2.6%.
rCAG binder – binds r(CAG) RNA repeats; r(CAG) RNA repeat, TO-PRO-1 dye displacement fluorescence; 1.3% of 370,000 active; inhibition, % at 3 µM;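 active = inhibition above the plate cutoff, the mean of all test compounds on that plate plus 3 SD, cut at about 35% in these data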;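 note: higher means more dye released from RNA so lower well fluorescence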
LMPTP block – LMPTP (human) inhibition | AID 651560 | recombinant LMPTP-A, OMFP fluorogenic substrate, fluorescence intensity | inhibition, % at 20 µM | 0.22% of 360,000 active | P24666;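 active = compounds that cut the enzyme signal by at least half of the control window in the single-dose screen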
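Test system: LMPTP-A phosphatase enzyme; input: 0.625 nM LMPTP-A final; reagent: OMFP substrate, 400 µM final; compound dosing: 20 µM single dose, 3% DMSO; incubation: 50 min dark incubation at room temperature; measured by: endpoint fluorescence intensity from OMFP dephosphorylation; measure: % inhibition relative to no-enzyme and uninhibited control wells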
Scp-1 inhibitor – Scp-1 (human) phosphatase inhibition | Q9GZU7 | Recombinant Scp1, phosphopeptide, malachite green phosphate absorbance | inhibition, % at 20 µM | 0.88% of 340,000 active | AID 493091;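 active = inhibition above about 50% at 20 µM, limit read from the data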
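Test system: SCP-1 phosphatase catalytic domain, residues 76-261 | Compound dosing: One concentration, 20 µM, with 1.0% DMSO | Schedule: 45 min room-temperature reaction, 5 min colour, 30 min stabiliser | Detection: Absorbance at 630 nm | Read-out basis: % inhibition of SCP-1 phosphate liberation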
STEP block – blocks human striatal-enriched tyrosine phosphatase. recombinant STEP, OMFP fluorogenic substrate, fluorescence. 0.25% of 360,000 active. P54829. inhibition, % at 20 µM. AID 588621;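 active = inhibition at 20 µM, scaled per plate between control wells, above about 37%, limit read from the data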
Target sequence (P54829 whole entry, looked up): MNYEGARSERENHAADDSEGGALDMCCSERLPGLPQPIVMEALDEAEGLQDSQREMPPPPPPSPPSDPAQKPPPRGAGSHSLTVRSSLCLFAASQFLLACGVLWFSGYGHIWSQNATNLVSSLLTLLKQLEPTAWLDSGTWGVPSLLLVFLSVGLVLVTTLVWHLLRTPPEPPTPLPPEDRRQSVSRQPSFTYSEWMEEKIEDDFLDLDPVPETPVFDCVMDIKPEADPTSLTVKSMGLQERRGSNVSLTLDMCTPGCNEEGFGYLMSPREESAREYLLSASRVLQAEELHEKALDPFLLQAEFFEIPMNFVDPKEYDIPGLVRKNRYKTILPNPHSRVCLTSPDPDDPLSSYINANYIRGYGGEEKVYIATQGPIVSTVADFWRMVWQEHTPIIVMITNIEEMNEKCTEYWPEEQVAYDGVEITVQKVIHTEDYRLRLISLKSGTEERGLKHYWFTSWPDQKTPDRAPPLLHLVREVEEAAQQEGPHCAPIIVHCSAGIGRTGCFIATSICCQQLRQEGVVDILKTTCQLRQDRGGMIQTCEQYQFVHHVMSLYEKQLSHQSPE
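System: STEP (striatal-enriched tyrosine phosphatase) enzyme, cell-free; medium: Bis-Tris pH 6.0 buffer with DTT, detergent; dosing: 20 µM, 1% DMSO; times: reaction 20 min, ambient temperature; detection: fluorescence, 480/540 nm; read-out basis: normalized % inhibition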
NadD block – inhibitors of Staphylococcus aureus NadD | purified NadD enzyme, colorimetric absorbance read-out | inhibition, % at 20 µM | 0.78% of 360,000 active; in the data active = inhibition above about 26%
NadD conf – confirmation of Staphylococcus aureus NadD inhibitors. shares compounds with NadD block. inhibition, % at 20 µM. purified S. aureus NadD, colorimetric enzyme assay. 13% of 2,000 active. AID 624309; in the data active = inhibition mostly above about 42%, no sharp cut-off; inactive = mostly below about 42%
rCAG binder conf – r(CAG) RNA repeat binding, confirmation; inhibition, % at 3 µM; 70% of 4,300 active; shares compounds with rCAG binder; TO-PRO-1 dye displacement fluorescence;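 active = inhibition above a per-plate cutoff, the mean inhibition of sample wells plus 3 SD, cut at about 35% in these data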;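 note: loss of TO-PRO-1 fluorescence as compound displaces dye from 1x1 AA loop RNA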
dCAG dye counter – DNA CAG dye complex inhibition counter-screen. shares compounds with rCAG binder. d(CAG) DNA oligo TO-PRO-1 dye displacement, fluorescence. inhibition, % at 3 µM. 94% of 4,300 active;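 active = inhibition above its plate's cutoff, the mean test-well inhibition plus 3 SD, cut at about 4.8% in these data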;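 note: hits displace the dye from DNA and so lower well fluorescence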
Hits are given with their value.

Results for Cc1cccc(C)c1NC(=S)N(CCN1CCCCCC1)Cc1ccco1 ?
rCAG binder: inactive; LMPTP block: inactive; Scp-1 inhibitor: inactive; STEP block: inactive; NadD block: inactive

Results for O=C1CC(Nc2ccc(N3CCOCC3)cc2)C(=O)N1c1ccccc1 (centres undefined) ?
LMPTP block: inactive; Scp-1 inhibitor: inactive; STEP block: inactive; NadD block: inactive

How did CCC(C)c1ccc(C2C3=C(Nc4nc(N)[nH]c(=O)c42)c2ccccc2C3=O)cc1 (centres undefined) do in these assays?
rCAG binder: 43; LMPTP block: inactive; Scp-1 inhibitor: inactive; STEP block: inactive; NadD block: 37; NadD conf: inactive; rCAG binder conf: 47; dCAG dye counter: 29

What do the screens show for `COc1cc2c(cc1NC(=O)C(C)N1CCN(S(=O)(=O)c3ccc(C)c(C)c3)CC1)oc1ccccc12` (centres undefined)?
rCAG binder: inactive; LMPTP block: inactive; Scp-1 inhibitor: inactive; STEP block: inactive; NadD block: inactive

Results for COc1cccc(Nc2nc3ccccc3nc2NS(=O)(=O)c2cccs2)c1 ?
rCAG binder: 73.6; LMPTP block: inactive; Scp-1 inhibitor: inactive; STEP block: inactive; NadD block: inactive; rCAG binder conf: 87.5; dCAG dye counter: 59.5

How did O=C(O)c1ccccc1C(=O)Nc1nc(-c2ccc3ccccc3c2)cs1 do in these assays?
rCAG binder: 70.2; LMPTP block: inactive; Scp-1 inhibitor: inactive; STEP block: inactive; NadD block: inactive; rCAG binder conf: 63.3; dCAG dye counter: 26.3

How did O=C(OCCN1CCN(C2CN(Cc3cn(Cc4cccc(F)c4)nn3)S(=O)(=O)C2)CC1)c1cc2ccccc2o1 (centres undefined) do in these assays?
rCAG binder: inactive

How did Cc1ccc(C)c(NC(=O)NNC(=O)c2cc3ccccc3cc2O)c1 do in these assays?
rCAG binder: 35; LMPTP block: inactive; Scp-1 inhibitor: inactive; STEP block: inactive; NadD block: inactive; rCAG binder conf: inactive; dCAG dye counter: 9.0

What do the screens show for `Cc1occc1C(=O)NCc1ccc2c(c1)OCO2`?
rCAG binder: inactive; LMPTP block: inactive; Scp-1 inhibitor: inactive; STEP block: inactive; NadD block: inactive

What do the screens show for `CCOc1ccc(-n2c(=S)sc3c(=O)n(-c4ccc(F)cc4)c(SCC(=O)O)nc32)cc1`?
rCAG binder: inactive; LMPTP block: inactive; Scp-1 inhibitor: inactive; STEP block: inactive; NadD block: inactive

Results for CC(/C=C1\SC(=S)N(NC(=O)c2cccc(O)c2)C1=O)=C\c1ccccc1 ?
rCAG binder: 40; LMPTP block: inactive; Scp-1 inhibitor: inactive; STEP block: inactive; NadD block: inactive; rCAG binder conf: inactive; dCAG dye counter: 12

Results for Cc1c(Cc2ccccc2)c(=O)oc2cc(OCc3nn[nH]n3)ccc12 ?
rCAG binder: 38.3; LMPTP block: inactive; Scp-1 inhibitor: inactive; STEP block: inactive; NadD block: inactive; rCAG binder conf: 35.6; dCAG dye counter: 9.1

How did Cc1ccc(CNC(=O)C2CC(c3ccc([N+](=O)[O-])cc3)=NO2)cc1 (centres undefined) do in these assays?
rCAG binder: 44.4; LMPTP block: inactive; Scp-1 inhibitor: inactive; STEP block: inactive; NadD block: inactive; rCAG binder conf: inactive; dCAG dye counter: inactive

What do the screens show for `COc1cc(/C=C/c2ccc3c(Br)cc(Br)c(O)c3n2)ccc1O`?
rCAG binder: 39; LMPTP block: inactive; Scp-1 inhibitor: inactive; STEP block: inactive; NadD block: 61; NadD conf: inactive; rCAG binder conf: 39; dCAG dye counter: 20

What do the screens show for `COc1ccc(-c2nn(-c3ccccc3)cc2C(=O)NC(=S)NNC(=O)c2ccncc2)cc1`?
rCAG binder: 56; LMPTP block: inactive; Scp-1 inhibitor: inactive; STEP block: inactive; NadD block: 58; NadD conf: inactive; rCAG binder conf: 55; dCAG dye counter: 20

What do the screens show for `C[C@H]1CN(C(=O)OC(C)(C)C)CCN1c1ccc(N2CCS(=O)(=O)CC2)c(C#N)c1`?
rCAG binder: inactive

Results for COC(=O)C12C=C3CC(C4CC4)=C3C(=O)N1Cc1[nH]c3ccccc3c1C2 (centres undefined) ?
rCAG binder: inactive

How did CCOC(=O)c1sc(NC(C)=O)nc1C do in these assays?
rCAG binder: inactive; LMPTP block: inactive; Scp-1 inhibitor: inactive; STEP block: inactive; NadD block: inactive

How did C#CCN1CC(N(C)CCCO)CS1(=O)=O (centres undefined) do in these assays?
rCAG binder: inactive

What do the screens show for `COc1ccccc1N1CSC2=C(C#N)C(c3ccc(SC)cc3)CC(=O)N2C1` (centres undefined)?
rCAG binder: 40; LMPTP block: inactive; Scp-1 inhibitor: inactive; STEP block: inactive; NadD block: 35; NadD conf: inactive; rCAG binder conf: 47; dCAG dye counter: 19

Results for CCc1nnc(NS(=O)(=O)c2ccc(NC(=S)NC(=O)/C=C/c3ccc(F)cc3)cc2)s1 ?
rCAG binder: 85; LMPTP block: inactive; Scp-1 inhibitor: inactive; STEP block: inactive; NadD block: 31; NadD conf: 51; rCAG binder conf: 86; dCAG dye counter: 59

What do the screens show for `COc1ccc(C2=NN(C(=O)COC(=O)c3ccc(NC(=O)CC#N)cc3)C(c3ccco3)C2)cc1` (centres undefined)?
rCAG binder: 35; LMPTP block: inactive; Scp-1 inhibitor: inactive; STEP block: inactive; NadD block: 37; NadD conf: inactive; rCAG binder conf: inactive; dCAG dye counter: 18

What do the screens show for `CCn1c2ccccc2c2cc(NC(=O)CSc3nnc(-c4ccccc4)n3Cc3ccco3)ccc21`?
rCAG binder: 34.9; rCAG binder conf: inactive; dCAG dye counter: 15.2

What do the screens show for `O=C(CCN1C(=O)/C(=C\C=C\c2ccccc2)SC1=S)Nc1ccc(C(=O)O)cc1`?
rCAG binder: 46; LMPTP block: 83; Scp-1 inhibitor: 88; STEP block: 87; NadD block: inactive; rCAG binder conf: 78; dCAG dye counter: 43

What do the screens show for `CCS(=O)(=O)c1ccc(O)c(NC(=O)c2ccc(S(=O)(=O)N3CCCCCC3)cc2)c1`?
rCAG binder: 36.8; LMPTP block: inactive; Scp-1 inhibitor: inactive; STEP block: inactive; NadD block: inactive; rCAG binder conf: 46.4; dCAG dye counter: 10.9

What do the screens show for `Cc1ccc(C2CC(=O)N3CN(c4ccc(Br)cc4)CSC3=C2C#N)o1` (centres undefined)?
rCAG binder: 63; LMPTP block: inactive; Scp-1 inhibitor: inactive; STEP block: inactive; NadD block: 43; NadD conf: inactive; rCAG binder conf: 49; dCAG dye counter: 18

How did CC(C)(C)OC(=O)[C@H]1[C@H](c2ccc([N+](=O)[O-])cc2)C2(C(=O)c3ccccc3C2=O)C2c3ccccc3C=NN21 (some centres undefined) do in these assays?
rCAG binder: 36; LMPTP block: inactive; Scp-1 inhibitor: inactive; STEP block: inactive; NadD block: inactive; rCAG binder conf: inactive; dCAG dye counter: 9.9
